# From ChEMBL document CHEMBL2311493, “Focused pseudostatic hydrazone libraries screened by mass spectrometry binding assay: optimizing affinities toward γ-aminobutyric acid transporter 1” (J Med Chem, 2013)
# Experiments:
# [1] = target: Sodium- and chloride-dependent GABA transporter 1 (Mus musculus) (UniProt P31648); test: Binding affinity to mouse GAT1 expressed in HEK293 cells membranes assessed as remaining [2H10]NO711 binding level at 10 uM using LC-ESI-MS/MS analysis by [2H10]NO711 binding inhibition assay; assay type: cell membranes
# How it was run: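 Membranes from HEK293 cells stably expressing mGAT1, ~0.1 mg/mL protein, in pH 7.1 phosphate buffer with 1 M NaCl and 1% DMSO final. A single aldehyde (10 μM) and hydrazine 10 (100 μM) were incubated 4 h at 37 °C with the target to form the hydrazone. NO711 marker (20 nM) was then added for 40 min. Bound marker was recovered by filtration, 1 M NaCl washes and MeOH elution, then quantified by LC-ESI-MS/MS against [²H₁₀]NO711 internal standard. Result is % remaining specific binding, n = 4.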
# [2] = target: T1, Sodium- and chloride-dependent GABA transporter 1 (Mus musculus, UniProt P31648); test: Inhibition of [3H]GABA uptake at mouse GAT1 expressed in HEK293 cells after 25 mins by scintillation counting analysis; assay type: cell-based
# [3] = target: T1, Sodium- and chloride-dependent GABA transporter 1; test: Binding affinity to mouse GAT1 expressed in HEK293 cells membranes using LC-ESI-MS/MS analysis by [2H10]NO711 binding inhibition assay; assay type: cell membranes
# How it was run: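 Full competition with NO711 marker (20 nM) on mGAT1 HEK293 membranes in pH 7.1 phosphate buffer containing 1 M NaCl. Eight competitor concentrations, triplicate points. Bound marker was quantified by LC-ESI-MS/MS. Specific binding is total minus nonspecific. IC50 came from a one-site nonlinear fit and was converted to Ki by Cheng–Prusoff. pKi is mean ± SEM of at least three experiments.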
Activity [1],SMILES,further results
81%,Cc1ccccc1-c1ccccc1C=O,
35%,O=Cc1cc(F)ccc1-c1ccccc1Cl,
81%,O=Cc1ccccc1-c1cccc(-c2ccccc2)c1,
81%,O=Cc1cc(F)ccc1-c1ccc(Cl)cc1,
88%,COc1cc(F)ccc1-c1ccccc1C=O,
88%,COc1cccc(F)c1-c1ccccc1C=O,
81%,O=Cc1ccccc1-c1cc(F)ccc1F,
91%,COc1cccc(-c2ccccc2C=O)c1,
82%,O=Cc1ccccc1-c1ccc(F)cc1,
91%,Cc1ccc(-c2ccccc2C=O)cc1,
81%,O=Cc1ccccc1-c1ccccc1-c1ccccc1,
85%,O=Cc1ccccc1-c1ccc(Cl)cc1Cl,
81%,O=Cc1ccccc1-c1ccc(C(F)(F)F)cc1C(F)(F)F,
82%,O=Cc1ccccc1-c1cccc(F)c1,
81%,O=Cc1ccccc1-c1cc(F)cc(F)c1,
82%,O=Cc1ccccc1-c1ccc(F)c(F)c1,
79%,O=Cc1ccccc1-c1cccc(Cl)c1,
79%,COc1ccccc1-c1ccccc1C=O,
85%,O=Cc1c(F)cccc1-c1ccccc1,

Activity [1],SMILES,further results
91%,COc1ccc(-c2ccccc2C=O)cc1,
81%,O=Cc1ccccc1-c1ccc(F)cc1F,
88%,COc1ccc(F)cc1-c1ccccc1C=O,
91%,Cc1cccc(-c2ccccc2C=O)c1,
79%,O=Cc1ccccc1-c1ccccc1Cl,
81%,O=Cc1ccccc1-c1ccc(-c2ccccc2)cc1,
35%,O=Cc1ccccc1-c1c(F)cccc1F,
< 5%,O=C(O)C1CCCN(CCN/N=C/c2ccccc2-c2cccc(F)c2F)C1 (configuration not stated),IC50 ([2]; read-out: pIC50 (converted)): 1500 nM; Ki [3]: 204 nM
81%,Cc1ccc(-c2ccccc2C=O)c(C)c1,
81%,O=Cc1ccccc1-c1cccc(F)c1F,
82%,O=Cc1ccccc1-c1ccccc1F,
88%,O=Cc1cccc(-c2ccccc2)c1,
81%,O=Cc1ccccc1-c1ccc(F)cc1Cl,
35%,O=Cc1ccccc1-c1c(F)cc(F)cc1F,IC50 [3]: 10000 nM
79%,O=Cc1ccccc1-c1ccc(Cl)cc1,
35%,O=Cc1cc(F)ccc1-c1ccccc1F,
85%,O=Cc1ccccc1-c1ccc(Cl)cc1F,
85%,O=Cc1cc(F)ccc1-c1ccccc1,

# Second part, the molecule before the results:
SMILES,Activity [1],further results
O=C(O)C1CCCN(CCN/N=C/c2ccccc2-c2cc(F)ccc2F)C1 (configuration not stated),> 10%,
O=C(O)C1=CCCNC1 [GUVACINE],,IC50 ([2]; read-out: IC50): 14000 nM
O=C(O)C1CCCN(CCN/N=C/c2ccccc2-c2cc(F)cc(F)c2)C1 (configuration not stated),> 10%,
O=C(O)C1CCCN(CCN/N=C/c2ccccc2-c2ccccc2)C1 (configuration not stated),< 5%,IC50 ([2]; read-out: pIC50 (converted)): 4920 nM; Ki [3]: 652 nM
COc1cccc(-c2ccccc2/C=N/NCCN2CCCC(C(=O)O)C2)c1 (configuration not stated),> 10%,
O=C(O)[C@@H]1CCCN(CCOCCC(c2ccccc2)c2ccccc2)C1,,IC50 ([2]; read-out: IC50): 55 nM
COc1cc(F)ccc1-c1ccccc1/C=N/NCCN1CCCC(C(=O)O)C1 (configuration not stated),< 5%,IC50 ([2]; read-out: pIC50 (converted)): 7350 nM; Ki [3]: 760 nM
O=C(O)C1CCCN(CCN/N=C/c2ccccc2-c2cccs2)C1 (configuration not stated),8.2%,IC50 ([2]; read-out: pIC50 (converted)): 2870 nM; Ki [3]: 590 nM
O=C(O)C1CCCN(CCN/N=C/c2ccccc2-c2ccc(-c3ccccc3)cc2)C1 (configuration not stated),> 10%,
O=C(O)C1CCCN(CCN/N=C/c2cc(F)ccc2-c2ccccc2)C1 (configuration not stated),13%,
O=C(O)C1CCCN(CCN/N=C/c2ccccc2-c2ccc(Cl)cc2F)C1 (configuration not stated),< 5%,IC50 ([2]; read-out: pIC50 (converted)): 126 nM; Ki [3]: 24.7 nM
O=C(O)C1CCCN(CCC/C=C/c2ccccc2-c2ccccc2F)C1 (configuration not stated),,IC50 ([2]; read-out: pIC50 (converted)): 3330 nM; Ki [3]: 647 nM
COc1ccc(F)cc1-c1ccccc1/C=N/NCCN1CCCC(C(=O)O)C1 (configuration not stated),> 10%,
Cc1ccc(-c2ccccc2/C=N/NCCN2CCCC(C(=O)O)C2)cc1 (configuration not stated),10%,IC50 ([2]; read-out: pIC50 (converted)): 3400 nM; Ki [3]: 473 nM
COc1ccc(-c2ccccc2/C=N/NCCN2CCCC(C(=O)O)C2)cc1 (configuration not stated),> 10%,
COc1cccc(F)c1-c1ccccc1/C=N/NCCN1CCCC(C(=O)O)C1 (configuration not stated),< 5%,IC50 ([2]; read-out: pIC50 (converted)): 2250 nM; Ki [3]: 443 nM
O=C(O)C1CCCN(CCN/N=C/c2cc(F)ccc2-c2ccccc2Cl)C1 (configuration not stated),< 5%,IC50 ([2]; read-out: pIC50 (converted)): 1230 nM; Ki [3]: 104 nM
O=C(O)C1CCCN(CCN/N=C/c2ccccc2-c2cccc(F)c2)C1 (configuration not stated),16%,
O=C(O)C1CCCN(CCN/N=C/c2ccccc2-c2ccccc2F)C1 (configuration not stated),< 5%,IC50 ([2]; read-out: pIC50 (converted)): 528 nM; Ki [3]: 122 nM
O=C(O)C1CCCN(CCN/N=C/c2ccccc2-c2ccc(F)c(F)c2)C1 (configuration not stated),< 5%,IC50 ([2]; read-out: pIC50 (converted)): 3320 nM; Ki [3]: 625 nM
O=C(O)C1CCCN(CCN/N=C/c2cc(F)ccc2-c2ccc(Cl)cc2)C1 (configuration not stated),< 5%,IC50 ([2]; read-out: pIC50 (converted)): 1960 nM; Ki [3]: 234 nM
O=C(O)C1CCCN(CCN/N=C/c2ccccc2-c2ccc(F)cc2)C1 (configuration not stated),< 5%,IC50 ([2]; read-out: pIC50 (converted)): 1790 nM; Ki [3]: 284 nM

SMILES,Activity [1],further results
O=C(O)C1CCCN(CCC=C(c2ccccc2)c2ccccc2)C1 (configuration not stated),,IC50 ([2]; read-out: IC50): 130 nM
O=C(O)C1CCCN(CCN/N=C/c2cc(F)ccc2-c2ccccc2F)C1 (configuration not stated),< 5%,IC50 ([2]; read-out: pIC50 (converted)): 1730 nM; Ki [3]: 264 nM
O=C(O)C1CCCN(CCN/N=C/c2ccccc2-c2ccc(Cl)cc2Cl)C1 (configuration not stated),< 5%,IC50 ([2]; read-out: pIC50 (converted)): 61.2 nM; Ki [3]: 8.05 nM
O=C(O)C1CCCN(CCN/N=C/c2ccccc2-c2c(F)cccc2F)C1 (configuration not stated),< 5%,IC50 ([2]; read-out: pIC50 (converted)): 998 nM; Ki [3]: 131 nM
O=C(O)C1CCCN(CCC/C=C/c2ccccc2-c2ccc(F)cc2Cl)C1 (configuration not stated),,IC50 ([2]; read-out: pIC50 (converted)): 3990 nM; Ki [3]: 313 nM
O=C(O)C1CCCN(CCN/N=C/c2ccccc2-c2c(F)cc(F)cc2F)C1 (configuration not stated),< 5%,IC50 ([2]; read-out: pIC50 (converted)): 255 nM; Ki [3]: 30.6 nM
O=C(O)C1CCCN(CCN/N=C/c2ccccc2-c2ccccc2Cl)C1 (configuration not stated),< 5%,IC50 ([2]; read-out: pIC50 (converted)): 479 nM; Ki [3]: 65.5 nM
O=C(O)C1CCCN(CCN/N=C/c2ccccc2-c2ccccc2-c2ccccc2)C1 (configuration not stated),> 10%,
O=C(O)C1CCCN(CCC/C=C/c2ccccc2-c2ccc(F)cc2F)C1 (configuration not stated),,IC50 ([2]; read-out: pIC50 (converted)): 2840 nM; Ki [3]: 592 nM
O=C(O)C1CCCN(CCN/N=C/c2ccccc2-c2ccc(C(F)(F)F)cc2C(F)(F)F)C1 (configuration not stated),< 5%,IC50 ([2]; read-out: pIC50 (converted)): 2820 nM; Ki [3]: 170 nM
O=C(O)[C@@H]1CCCN(CCO/N=C(\Cc2ccccc2F)c2ccccc2F)C1,,IC50 ([2]; read-out: IC50): 80 nM
O=C(O)C1CCCN(CCC/C=C/c2ccccc2-c2ccc(Cl)cc2Cl)C1 (configuration not stated),,IC50 ([2]; read-out: pIC50 (converted)): 769 nM; Ki [3]: 117 nM
Cc1cccc(-c2ccccc2/C=N/NCCN2CCCC(C(=O)O)C2)c1 (configuration not stated),> 10%,
O=C(O)C1CCCN(CCN/N=C/c2c(F)cccc2-c2ccccc2)C1 (configuration not stated),> 10%,
Cc1ccsc1C(=CCCN1CCC[C@@H](C(=O)O)C1)c1sccc1C [TIAGABINE],,IC50 ([2]; read-out: IC50): 70 nM
O=C(O)[C@@H]1CCCN(CCOCCc2ccccc2-c2ccccc2)C1,,IC50 ([2]; read-out: IC50): 111 nM
COc1ccccc1-c1ccccc1/C=N/NCCN1CCCC(C(=O)O)C1 (configuration not stated),19%,
O=C(O)C1CCCN(CCN/N=C/c2ccccc2-c2cccc(-c3ccccc3)c2)C1 (configuration not stated),> 10%,
O=C(O)C1CCCN(CCN/N=C/c2ccccc2-c2cccc(Cl)c2)C1 (configuration not stated),> 10%,
O=C(O)C1CCCN(CCC/C=C/c2ccccc2-c2ccccc2Cl)C1 (configuration not stated),,IC50 ([2]; read-out: pIC50 (converted)): 3560 nM; Ki [3]: 834 nM
O=C(O)C1CCCN(CCN/N=C/c2cccc(-c3ccccc3)c2)C1 (configuration not stated),> 10%,
